NPY Y1 blocker = NPY-Y1 (human) receptor antagonism; HEK293-CNG Y1 cells, membrane potential fluorescence; NPY at EC95, then isoproterenol; inhibition, % at 3.6 µM; 200,000 tested, 1% active;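 active = inhibition above the campaign mean inhibition of all tested compounds plus 3 SD, cut at about 20% in these data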;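 also: 0% = DMSO wells given NPY plus isoproterenol and 100% = isoproterenol alone without NPY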
Target sequence (P25929 whole entry, looked up): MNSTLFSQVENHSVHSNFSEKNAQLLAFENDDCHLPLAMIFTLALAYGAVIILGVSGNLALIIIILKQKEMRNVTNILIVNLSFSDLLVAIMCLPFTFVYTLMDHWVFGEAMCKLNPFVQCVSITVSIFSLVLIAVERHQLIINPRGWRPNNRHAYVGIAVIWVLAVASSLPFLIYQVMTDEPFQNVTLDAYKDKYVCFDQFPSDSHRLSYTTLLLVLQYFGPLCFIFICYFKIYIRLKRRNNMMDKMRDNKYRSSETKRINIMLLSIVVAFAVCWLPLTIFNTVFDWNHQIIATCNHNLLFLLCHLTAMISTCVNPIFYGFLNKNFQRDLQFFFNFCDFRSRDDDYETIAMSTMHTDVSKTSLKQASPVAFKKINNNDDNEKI
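System: HEK293 cells with Y1 receptor plus CNG channel / Probe or stimulus: NPY 25 nM then isoproterenol 1 µM plus Ro 20-1724 25 µM / Compound: one concentration, 3.6 µM, in 0.4% DMSO / Schedule: compound incubation 1 h at room temperature, readout 45 min post-stimulation / Measured by: membrane potential fluorescence / Read-out: % inhibition of NPY effect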
S1P4 agonist = activates the human S1P4 receptor | S1P4-expressing cell line, agonist reporter assay | activation, % at 4.98 µM | O95977 | AID 1509 | 220,000 tested, 0.35% active; in the data active = activation above about 11%;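 also: 0% = DMSO vehicle and 100% = reference agonist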
NPY Y2 blocker = antagonists of human neuropeptide Y receptor Y2; 140,000 tested, 0.99% active; NPY-Y2 expressing cells, antagonist mode; inhibition, % at 2.7 µM; P49146; in the data active = inhibition above about 17%;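 also: 0% = vehicle with agonist challenge and 100% = reference antagonist with challenge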
S1P4 antag = antagonists of human S1P4 receptor. 220,000 tested, 0.26% active. AID 1510. O95977. inhibition, % at 4.98 µM. S1P4-expressing cells, antagonist mode, reporter read-out; in the data active = inhibition above about 29%;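 also: 0% = wells stimulated with agonist and 100% = vehicle wells without agonist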
NPY-Y2 PAM-ag = potentiates or activates human NPY-Y2 receptor | P49146 | cells expressing NPY-Y2, potentiator/agonist read-out | activation, % at 3.6 µM | 220,000 tested, 0.45% active; in the data active = activation above about 27%;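 also: cells stimulated with NPY near EC25 plus isoproterenol at EC100; 0% = vehicle plus submaximal agonist and 100% = vehicle plus saturating agonist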
NPY1 pot ag = potentiators or agonists of human neuropeptide Y receptor Y1; NPY-Y1 expressing cells, potentiator/agonist activation; activation, % at 3.6 µM; 220,000 tested, 0.37% active; AID 1304; in the data active = activation above about 33%, passing the limit was not always enough;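 also: cells stimulated with NPY at EC10 then isoproterenol at EC100; 0% = low agonist plus stimulus and 100% = saturating agonist plus stimulus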
NPY-Y2 pot conf = confirmation of human NPY-Y2 receptor potentiators or agonists. shares compounds with NPY-Y2 PAM-ag. activation, % at 3.6 µM. 450 tested, 20% active. cell-based NPY-Y2 potentiator/agonist assay; in the data active = activation above about 33%
NPY-Y1 potentiator = potentiates or activates NPY-Y1, counter-screen for NPY-Y2 hits | AID 1651 | Y1 HEK293-CNG cells, membrane potential fluorescence | 450 tested, 20% active | activation, % at 3.6 µM | shares compounds with NPY-Y2 PAM-ag; in the data active = activation above about 45%;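 also: cells stimulated with submaximal NPY then isoproterenol with phosphodiesterase inhibitor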
NPY-Y1 agonist 2 = counter-screen for NPY-Y2 potentiators: agonists of human NPY-Y1 | shares compounds with NPY-Y2 PAM-ag | HEK293 Y1-CNGC, membrane potential fluorescence, agonism | activation, % at 3.6 µM | 450 tested, 37% active | AID 1702;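 active = activation above the mean of DMSO-only control wells plus 3 SD, cut at about 18% in these data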;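 also: cells stimulated with 1 µM isoproterenol plus the PDE inhibitor Ro 20-1724; 0% = isoproterenol with DMSO and no NPY and 100% = 40 nM NPY; Y1 agonists lower the membrane potential dye signal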
CNGC inhibitor = counter-screen for NPY-Y2 potentiators: inhibitors of CNG channel activity; shares compounds with NPY-Y2 PAM-ag; HEK293-CNG parental, isoproterenol cAMP, membrane potential fluorescence; inhibition, % at 3.6 µM; 450 tested, 32% active; AID 1703;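 active = inhibition above the control-well mean plus 3 SD of those wells, cut at about 22% in these data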;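 also: 0% = DMSO with isoproterenol and 100% = DMSO without isoproterenol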
NPY-Y2 ag 2 = counter-screen for NPY-Y2 potentiators: agonists of human NPY-Y2. shares compounds with NPY-Y2 PAM-ag. HEK293 Y2/CNGC cells, membrane potential fluorescence, agonist mode. activation, % at 3.6 µM. 450 tested, 56% active. AID 1710;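 active = activation above the mean of solvent-only control wells plus 3 SD, cut at about 10% in these data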;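 also: cells stimulated by isoproterenol with no NPY added so direct agonism is tested; 0% = DMSO with isoproterenol alone and 100% = NPY at EC100 plus isoproterenol; agonism lowers probe fluorescence through less cAMP and CNG channel opening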
The depositor's hits bear a star; · = no result given. A selection: hits, their analogues and other compounds. The true share with any hit is near 2.4%.

SMILES	NPY Y1 blocker	S1P4 agonist	NPY Y2 blocker	S1P4 antag	NPY-Y2 PAM-ag	NPY1 pot ag	NPY-Y2 pot conf	NPY-Y1 potentiator	NPY-Y1 agonist 2	CNGC inhibitor	NPY-Y2 ag 2
CC(C)c1ccc(NS(=O)(=O)c2ccc3[nH]cc(C(=O)N4CCC(C(N)=O)CC4)c(=O)c3c2)cc1	-11.2	-0.1	-4.0	-0.5	38.7*	21.4	15.5	31.5	18.1*	14.1	11.7*
O=C1c2ccccc2C(O)(c2ccccc2)N1C1CC1 (centres undefined)	·	1.5	·	11.2	1.8	-3.5	·	·	·	·	·
Cc1cc(F)c(F)c(C(=O)N2C(C)CCCC2C)c1Cl (centres undefined)	0.6	-0.2	·	12.1	-3.9	-13.9	·	·	·	·	·
CC(C)C[C@H](NC(=O)c1nc[nH]c1C(=O)NC1CCN(C(=O)OC(C)(C)C)CC1)C(=O)OCc1ccccc1	-9.9	2.1	·	3.4	44.3*	30.1	25.8	46.2*	19.6*	22.2*	20.8*
COc1cc(C(=O)NNC2=CC(=O)CC(C)(C)C2)cc(OC)c1OC	-1.3	1.1	2.3	-10.4	43.7*	31.6	2.7	2.0	6.9	5.7	8.8
Nc1c(C(=O)Nc2ccccc2)sc2nc3c(c(-c4ccco4)c12)CCCC3	6.0	0.7	0.3	-15.9	-15.8	-49.9	·	·	·	·	·
Cc1ccccc1OCC(=O)N/N=C/c1ccncc1	4.8	2.6	1.5	-3.5	4.3	27.0	·	·	·	·	·
CC12c3ccccc3C(c3ccccc31)C1C(=O)N(c3cccnc3)C(=O)C12 (centres undefined)	1.0	-1.4	2.7	-8.7	4.9	6.5	·	·	·	·	·
CNC(=O)CSCc1c(F)cccc1Cl	0.1	-0.6	3.0	1.4	2.0	3.2	·	·	·	·	·
Cc1c(OCc2ccccc2)cccc1OCc1ccccc1	11.7	0.6	9.3	4.3	0.7	-28.6	·	·	·	·	·
Cc1nc(-c2cn[nH]c2)c2cc(C)oc2n1	-1.1	-0.6	-1.5	-3.9	107.2*	10.9	-8.0	0.2	-12.2	2.9	-9.8
CC(C)c1onc(C(=O)N2CCOCC2)c1[N+](=O)[O-]	3.3	-0.5	·	-6.7	-3.7	0.6	·	·	·	·	·
C/C=C/Cn1c(SCc2ccc(Cl)cc2)nc2c1c(=O)[nH]c(=O)n2C	17.4	1.5	4.2	-13.3	-75.4	-89.8	·	·	·	·	·
Cn1c(N)c(C(=O)N/N=C/c2ccccc2)sc1=S	·	-1.1	·	-6.3	39.6*	43.2	24.8	32.9	23.1*	33.4*	16.7*
O=c1[nH]cc(COCC(F)CCl)c(=O)[nH]1 (centres undefined)	·	-2.1	·	-15.6	93.1*	-5.6	-3.1	2.4	2.8	10.0	7.4
Cc1ccc(NS(=O)(=O)c2cccc(C(=O)Nc3c(C)n(C)n(-c4ccccc4)c3=O)c2)cc1	·	0.9	·	1.5	57.8*	-17.7	-3.4	-2.4	-10.9	0.1	-1.0
Nc1nnc(CC(=O)Nc2ccccc2)s1	·	0.3	·	-0.8	47.1*	17.5	-5.2	-5.5	-8.0	-1.9	-11.5
O=C1Nc2ccccc2N=C(c2ccccc2)c2ccccc21	·	0.7	·	-4.3	40.6*	27.2	5.8	19.4	8.6	14.2	-1.5
CN1CCN(C(=O)c2cc3sc4ccccc4c3s2)CC1	·	-0.9	·	-8.6	4.5	-9.3	·	·	·	·	·
CC1=NC(=O)C(N=Nc2ccccc2C(=O)O)N1c1ccccc1 (centres undefined)	-3.6	-0.2	·	-20.9	29.9*	30.4	21.0	29.4	10.0	-0.6	14.5*
COc1ccc(C)cc1NC(=O)C1CCN(C(=O)Cc2ccccc2)CC1	3.5	-0.9	·	-21.7	-2.4	-0.7	·	·	·	·	·
